Rows were chosen to be rich in hits. Some 2% of all compounds tested hit in one or more screens of this group.
SIAE primary = blocks human sialic acid acetylesterase; Q9HAT2; SIAE FP-Rh probe binding, fluorescence polarization; inhibition, % at 9.66 µM; hit rate 0.69% among 370,000; AID 1053197;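 active = inhibition above a cutoff: mean of compounds within the control limits plus 3 SD of those, cut at about 17% in these data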;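 also: 0% = plate median of compound wells and 100% = probe without SIAE protein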
ABHD4 inh = ABHD4 (mouse) inhibition, primary FP screen. Q8VD66. purified mABHD4, FP-Rh probe fluorescence polarization. inhibition, % at 8.92 µM. hit rate 0.54% among 370,000. AID 720543;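 active = inhibition exceeding the mean over every tested compound plus 3 SD, cut at about 30% in these data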;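 also: 0% = plate median of compound wells and 100% = S159A mutant with DMSO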
Target sequence (Q8VD66 whole entry, looked up): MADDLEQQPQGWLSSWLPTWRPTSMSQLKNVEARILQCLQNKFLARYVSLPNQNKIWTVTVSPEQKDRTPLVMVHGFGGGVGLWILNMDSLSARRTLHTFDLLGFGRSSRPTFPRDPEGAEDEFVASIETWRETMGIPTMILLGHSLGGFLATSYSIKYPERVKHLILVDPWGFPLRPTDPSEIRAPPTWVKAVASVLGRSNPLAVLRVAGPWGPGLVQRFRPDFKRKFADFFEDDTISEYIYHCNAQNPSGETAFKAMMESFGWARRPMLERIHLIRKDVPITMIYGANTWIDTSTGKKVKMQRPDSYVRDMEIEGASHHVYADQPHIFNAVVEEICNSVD
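Assay system: mABHD4 protein; medium: HEPES pH 7.0, NaCl, Pluronic buffer; dosing: 8.92 µM, single dose; schedule: 45 min + 60 min at 25 °C; signal: FP readout, ex 525 nm / em 598 nm; read-out: normalized percent inhibition of probe labeling; repeats: single replicate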
TCR CD3 inh = inhibitors of human TCR-CD3 interaction. AID 651800. inhibition, % at 9.4 µM. hit rate 0.37% among 360,000. TAMRA-labeled TCR probe fluorescence, biochemical; in the data active = inhibition above about 19%;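 also: recombinant mutant TCR 2C K166C tagged with TAMRA read by polarization; 0% = receptor in buffer alone and 100% = receptor with positive control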
TDP2 absorb = TDP2 (human) inhibition, absorbance primary screen. O95551. recombinant TDP2, T5PNP hydrolysis, p-nitrophenol absorbance 415 nm. inhibition, % at 12.8 µM. hit rate 0.34% among 370,000;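 active = inhibition above the mean of all tested compounds plus 3 SD, set per campaign, cut at about 25% in these data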;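 also: 0% = DMSO with enzyme and 100% = buffer with substrate but no TDP2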
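System: recombinant human TDP2 / Amount: 120 nM TDP2 per well / Also added: 5 mM T5PNP chromogenic substrate / Doses: 12.8 µM single point, 1% DMSO / Incubation: 2 h at 37 °C / Detection: p-Nitrophenol epi absorbance / Evaluation: % inhibition relative to enzyme-containing and enzyme-free wells / Repeats: singlicate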
HTRA1 inhibitor = blocks human HTRA1 serine peptidase; hit rate 0.5% among 340,000; recombinant HTRA1, FP-rhodamine activity-based probe, fluorescence polarization; AID 504803; inhibition, % at 5.96 µM; in the data active = inhibition above about 36%;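 also: 0% = enzyme with DMSO and 100% = wells lacking enzyme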
PAD4 inh = inhibitors of human PAD4; hit rate 0.41% among 330,000; inhibition, % at 6.36 µM; recombinant PAD4, RCA probe fluorescence polarization; AID 485272;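 active = percent inhibition above a cutoff equal to the mean of all tested compounds plus 3 SD, cut at about 15% in these data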;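 also: 0% = PAD4 with RCA probe and DMSO and 100% = probe without PAD4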
SIAE confirm = confirmation of human SIAE inhibitors | shares compounds with SIAE primary | SIAE FP-Rh activity-based probe, fluorescence polarization | inhibition, % at 9.66 µM | hit rate 13% among 2,300;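 active = mean inhibition of the replicates above the hit cutoff set in the primary screen, cut at about 17% in these data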;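 also: 0% = SIAE with DMSO and probe and 100% = probe without SIAE; inhibitors lower polarization as more probe stays unbound to SIAE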
* = called active by the depositor; . = not tested or not shown.

SMILES	SIAE primary	ABHD4 inh	TCR CD3 inh	TDP2 absorb	HTRA1 inhibitor	PAD4 inh	SIAE confirm
Cc1sc2nc(CN3CCOCC3)nc(N3CCOCC3)c2c1C	21*	5	4	5	2	3	6
CS(=O)(=O)c1cnc(-c2ccccc2)nc1Sc1ccc(F)cc1	17*	4	3	16	-2	4	5
O=S(=O)(c1ccc(N2CCCCCC2)nc1)N1CCCC1	20*	1	-2	-1	5	-10	-1
CCCCCCCC1CC(CSc2ncn[nH]2)OC1=O (centres undefined)	1	-5	3	5	-1	-5	.
O=C(Cn1nnc(-c2ccccc2F)n1)Nc1ccc(F)cc1F	5	6	.	-5	.	.	.
CN1OC[C@@H]2CN(C(=O)C(C)(C)C)[C@H](c3ccc(-c4cc5ccccc5o4)cc3)C[C@@H]21	-8	-5	3	0	3	.	.
Clc1ccc(-c2csc(N3CCOCC3)n2)cc1	1	6	8	-11	3	.	.
Cc1cc(C)cc(NC(=S)Nc2cccc3cnccc23)c1	4	3	2	9	3	.	.
COc1ccc(OC)c(S(=O)(=O)NCC(c2ccco2)N2CCc3ccccc32)c1 (centres undefined)	18*	1	7	14	0	5	6
Cc1cc(C)c(NC(=O)C2=COCCO2)c(C)c1	17*	1	-1	6	2	1	4
NC(=O)c1ncn([C@@H]2O[C@H](C(=O)Nc3ccc(Oc4ccccc4)nc3)[C@@H](O)[C@H]2O)n1	12	-8	0	-5	.	.	.
CCSc1nnc(NC(=O)CCN2C(=O)C3CCCCC3C2=O)s1 (centres undefined)	4	8	-11	6	3	-2	.
CC(C)=CCC(C)(C)CNC(=O)NC1CCCCC1	20*	-2	2	6	-6	4	-4
O=C(COC(=O)C1CCN(S(=O)(=O)c2ccc3c(c2)OCCO3)CC1)Nc1cccc2ccccc12	18*	0	-2	-12	2	2	-1
Cc1ccc(S(=O)(=O)CC(=O)Nc2nccs2)cc1	-7	7	2	1	3	-5	.
COc1ccc(-c2noc3c2-c2nc(-c4ccccc4C)sc2CC3)cc1	3	0	3	3	.	-3	.
CCOc1ccc(NC(=S)NNc2ccnc3cc(Cl)ccc23)cc1	11	9	-5	-9	14	2	.
CC(C)CCn1c(COc2ccccc2)n[nH]c1=S	20*	-7	3	-11	4	-2	3
Nc1c(-c2ccccc2Cl)cnn1-c1cccc([N+](=O)[O-])c1	75*	-2	0	-3	2	-6	-1
CC(=O)NNC(=O)CCn1nnc(-c2ccc(Cl)cc2)n1	21*	-2	-2	3	-3	-2	5
COc1ccc(S(=O)(=O)N/N=C(/C)c2ccncc2)cc1	-1	5	13	7	1	3	.
CCCCC1OC23CCCCC2C(C#N)(C(=N)O3)C1(C#N)C#N (centres undefined)	12	6	10	1	23	10	.
COC(=O)C1=C(C)N(C)C(C)=C(C(=O)OC)C1c1ccccc1C	3	-2	-1	4	8	2	.
CCCc1c(C(=O)NNc2ccccc2OC)cnn1-c1ccccc1	18*	3	-6	13	9	-2	3
Cc1ccc(CNC(=O)OC(C)(C)C)c(/C=C/S(=O)(=O)NC2CCCC2)c1	-7	-16	.	-5	.	.	.
SMILES	SIAE primary	ABHD4 inh	TCR CD3 inh	TDP2 absorb	HTRA1 inhibitor	PAD4 inh	SIAE confirm
Cc1ccc(S(=O)(=O)N2CCN(C(=O)COC(=O)CCCOc3ccccc3)CC2)c(C)c1	-2	-1	0	-2	-7	-2	.
C[C@H](NC(=O)CCCn1nnc2ccccc2c1=O)C(=O)O	17*	9	0	-9	0	-4	0
COc1ccc(CN2C(=O)C(CC(C)C)Nc3ncnc(N4CCN(c5ccccn5)CC4)c32)cc1 (centres undefined)	18*	-7	-3	5	-9	1	0
COC(=O)[C@]12C[C@H](CC(=O)NCc3cccc(C(F)(F)F)c3)C(=O)N(Cc3ccccc3)C1=C[C@H](COCc1ccccc1)O[C@@H]2C	8	-7	.	-12	.	.	.
CCCc1cn(-c2ccc3c(c2)[C@@]2(CC(=O)N(C)C2c2ccccc2)C(=O)N3CC(C)C)nn1 (some centres undefined)	4	7	.	-5	.	.	.
O=C(CCN1C(=O)c2ccccc2C1=O)c1cnc[nH]1	-4	-17	-3	-8	.	.	.
CCCN1C(=O)c2cccc3c(N4CCCCC4)ccc(c23)C1=O	20*	11	-8	-6	-4	-1	7
Cc1ccccc1CSCC(=O)NNC(=S)NCC1CCCO1 (centres undefined)	2	-5	-2	-5	4	.	.
CCCc1nc2ccc(Cl)cn2c1Cc1ccc(C)cc1	18*	6	5	3	.	.	4
CC1(C)CC(=O)C=C(c2ccc(-c3ccc(S(C)(=O)=O)cc3)cc2)C1=O	-2	1	3	-3	-5	.	.
COc1ccc(CN(C)CC(=O)Nc2ccccc2C(F)(F)F)c(OC)c1	20*	13	7	10	-1	-4	1
CCc1nnc(-n2nc(C)cc2-c2ccccc2)n1N	0	0	-2	5	-1	-4	.
CCN(CC(=O)Nc1ccc(NC(C)=O)cc1)C(=O)Cc1cccc2ccccc12	1	-6	-2	5	-2	2	.
COc1ccc(C(=O)Nc2ccc(Nc3ccccc3)cc2)cc1[N+](=O)[O-]	19*	3	0	-13	12	0	7
COc1ccccc1C(=O)NNC(=O)C1CCN(C(=O)OC(C)(C)C)CC1	5	3	-6	12	7	0	.
CCOc1ccc(OCc2ccc(C(=O)O)o2)cc1	39*	4	-3	8	4	-3	-1
N=c1n(CCN2CCOCC2)c2ccccc2n1CC(=O)c1ccc(Cl)c(Cl)c1	19*	-6	2	4	-13	-1	3
O=C(CSc1nncs1)Nc1ccc2[nH]c(=O)[nH]c2c1	17*	0	8	9	-1	-4	2
